Results taken from ChEMBL document CHEMBL5036309, “Orally Active Peptide Vector Allows Using Cannabis to Fight Pain While Avoiding Side Effects” (J Med Chem, 2021).
Active and inactive are the calls of the source. Square brackets hold non-standard residues; d marks the D form. Peptide text beside a SMILES is read from it.

What was measured:
HEK293T [1] = experiment: Inhibition of human c-YFP fused CB1R/n-YFP fused 5HT2A receptor heterodimer formation expressed in HEK293T cells assessed as decrease in forskolin induced cAMP level preincubated for 15 mins forskolin and DOI stimulation and measured after 15 mins by HTRF assay; format: cell-based; conditions: time 30.0 min
HEK293T [2] = experiment: Inhibition of human c-YFP fused CB1R/n-YFP fused 5HT2A receptor heterodimer formation expressed in HEK293T cells assessed as decrease in forskolin induced cAMP level preincubated for 15 mins forskolin and WIN 55,212-2 stimulation and measured after 15 mins by HTRF assay; format: cell-based; conditions: time 30.0 min
HEK293T [3] = experiment: Inhibition of human c-YFP fused CB1R/n-YFP fused 5HT2A receptor heterodimer formation expressed in HEK293T cells assessed as increase in pERK level preincubated for 15 mins followed by WIN 55,212-2 stimulation for 7 mins by microplate reader method; format: cell-based; conditions: time 22.0 min
HEK293T [4] = experiment: Inhibition of human c-YFP fused CB1R/n-YFP fused 5HT2A receptor heterodimer formation expressed in HEK293 cells assessed as increase in pERK level preincubated for 15 mins followed by DOI stimulation for 7 mins by microplate reader method; format: cell-based; conditions: time 22.0 min
HEK293T [5] = experiment: Inhibition of human c-YFP fused CB1R/n-YFP fused 5HT2A receptor heterodimer formation transfected in human HEK293T cells at 4 uM incubated for 4 hrs by BIFC assay; format: cell-based
How it was run: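 HEK-293T cells were cotransfected 48 h with 5HT2AR-cYFP and CB1R-nYFP (4 μg cDNA each, polyethylenimine), then treated with 4 μM peptide or vehicle for 4 h at 37 °C. Reconstituted YFP Venus was read on 20 μg protein at 530 nm emission with 400 nm excitation, minus the fluorescence of non-expressing cells. Mean ± SEM, n = 10–30.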

BEND3 = experiment: Induction of BBB translocation in mouse BEND3 cells measured after 24 hrs by fluorescence analysis; format: functional, cell-based
How it was run: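 5(6)-Carboxyfluorescein-labeled peptides were applied to a transwell BBB model of bEnd.3 cells. Translocation (%) was measured as fluorescence in the basolateral chamber after 24 h, with a trans-BBB peptide as positive control. Barrier integrity was checked afterward by FD4 dextran permeability. Mean ± SEM, n = 3–6, independent cultures on different days.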

Mus musculus [6] = experiment: Analgesic activity in mouse assessed as pain response at 20 mg/kg, iv pretreated with compound for 30 mins followed by THP addition and measured after 60 mins by hot plate test; format: functional, organism-based; conditions: time 90.0 min
How it was run: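 Mice got peptide or vehicle IV (20 mg/kg) or orally by gavage (5, 10, 20 mg/kg) 30 min before IP THC 10 mg/kg (vehicle 5% ethanol, 5% Cremophor-EL, 90% saline). Latency to jump on a 52 ± 0.5 °C hot plate was read 60 min after THC, with a 240 s cutoff. Mean ± SEM, n = 10–12 (IV) or 5–8 (oral); Fisher LSD.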

Mus musculus [7] = experiment: Protection against THP-induced amnesic effect in mouse assessed as reduction in memory impairment at 20 mg/kg, iv pretreated for 30 mins followed by THP addition; format: functional, organism-based
How it was run: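 V-maze novel object recognition. Day 1 was 9 min habituation. Day 2 was 9 min training with two identical objects. Peptide was given IV (20 mg/kg) or orally (5, 10, 20 mg/kg) right after training, then IP THC 3 mg/kg or vehicle 30 min later. The 9 min test came 24 h later with one object replaced. Discrimination index = (novel − familiar)/total exploration time; exploration meant the nose oriented within 2 cm of the object. Fisher LSD.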

[8] = Drug internalization in mouse BEND3 cells by confocal microscopic analysis; format: ADME, cell-based
How it was run: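 bEnd.3 mouse brain endothelial cells were exposed to 5(6)-carboxyfluorescein-labeled peptides and counterstained with Hoechst 33342 and CellMask Deep Red membrane stain. Imaging used point-scanning confocal microscopy with a 63× oil objective, 405 nm excitation for the stains and 488 nm for the peptide.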

Drug uptake [8] | Compound | inhibition (HEK293T [1]) | inhibition (HEK293T [2]) | inhibition (HEK293T [3]) | inhibition (HEK293T [4]) | inhibition (HEK293T [5]) | Activity (BEND3) | Activity (Mus musculus [6]) | Activity (Mus musculus [7])
 | COc1cccc([C@H](O)C2CCN(CCc3ccc(F)cc3)CC2)c1OC | inactive | inactive | inactive | inactive |  |  |  | 
 | Cc1c(C(=O)NN2CCCCC2)nn(-c2ccc(Cl)cc2Cl)c1-c1ccc(Cl)cc1 | inactive | inactive | inactive | inactive |  |  |  | 
 | CC[C@H](C)[C@H](NC(=O)[C@@H](NC(=O)[C@@H]1CCCN1C(=O)[C@H](CC(N)=O)NC(=O)[C@@H](NC(=O)[C@@H](NC(=O)[C@H](CO)NC(=O)[C@H](CC(N)=O)NC(=O)[C@H](CC(C)C)NC(=O)[C@H](CC(C)C)NC(=O)[C@H](CS)NC(=O)[C@H](CC(C)C)NC(=O)[C@H](CCSC)NC(=O)[C@H](CO)NC(=O)[C@H](CS)NC(=O)[C@H](Cc1ccccc1)NC(=O)[C@H](C)NC(=O)[C@H](Cc1ccccc1)NC(=O)[C@@H](NC(=O)[C@@H](NC(=O)[C@H](CCCCN)NC(=O)[C@@H](NC(=O)[C@@H](N)CC(C)C)[C@@H](C)CC)[C@@H](C)O)C(C)C)[C@@H](C)O)C(C)C)[C@@H](C)CC)C(=O)N[C@@H](Cc1ccc(O)cc1)C(=O)N[C@@H](C)C(=O)N[C@@H](CC(C)C)C(=O)N[C@@H](CCCNC(=N)N)C(=O)NCC(=O)N[C@@H](CCCNC(=N)N)C(=O)N[C@@H](CCCCN)C(=O)N[C@@H](CCCCN)C(=O)N[C@@H](CCCNC(=N)N)C(=O)N[C@@H](CCCNC(=N)N)C(=O)N[C@@H](CCC(N)=O)C(=O)N[C@@H](CCCNC(=N)N)C(=O)N[C@@H](CCCNC(=N)N)C(=O)N[C@@H](CCCNC(=N)N)C(N)=O (H-LIKTVFAFCSMLCLLNSTVNPIIYALRGRKKRRQRRR-NH2) |  | inactive | inactive | inactive | inactive |  |  | 
 | CC[C@@H](C)[C@@H](NC(=O)CNC(=O)[C@@H](C)NC(=O)[C@H](Cc1c[nH]c2ccccc12)NC(=O)[C@H](CC(C)C)NC(=O)[C@@H](NC(=O)[C@H](Cc1ccc(O)cc1)NC(=O)[C@H](CCSC)NC(=O)[C@H](Cc1ccc(O)cc1)NC(=O)[C@H](C)NC(=O)[C@H](Cc1ccc(O)cc1)NC(=O)[C@@H](N)C(C)C)[C@@H](C)CC)C(=O)N[C@H](CC(C)C)C(=O)N[C@H](CCCCN)C(=O)N[C@H](CCCNC(=N)N)C(=O)N[C@H](Cc1c[nH]c2ccccc12)C(N)=O (H-VYAYMYILW[dA]G[dI][dL][dK][dR][dW]-NH2) | Active | Active | Active | Active |  | Active |  | 
 | CC[C@H](C)[C@H](NC(=O)[C@H](Cc1ccc(O)cc1)NC(=O)[C@H](CCSC)NC(=O)[C@H](Cc1ccc(O)cc1)NC(=O)[C@H](C)NC(=O)[C@H](Cc1ccc(O)cc1)NC(=O)[C@@H](N)C(C)C)C(=O)N[C@@H](CC(C)C)C(=O)N[C@@H](Cc1c[nH]c2ccccc12)C(=O)N[C@H](CO)C(=O)N[C@H](CCCCN)C(=O)N[C@H](CO)C(=O)N[C@H](CCCCN)C(=O)N[C@H](CO)C(=O)N[C@H](CCCCN)C(N)=O (H-VYAYMYILW[dS][dK][dS][dK][dS][dK]-NH2) | Active | Active | Active | Active |  | Active |  | 
 | CC[C@@H](C)[C@@H](NC(=O)CNC(=O)[C@@H](C)N)C(=O)N[C@H](CC(C)C)C(=O)N[C@H](CCCCN)C(=O)N[C@H](CCCNC(=N)N)C(=O)N[C@H](Cc1c[nH]c2ccccc12)C(=O)N[C@@H](CCCCN)C(=O)N[C@H](C(=O)N[C@@H](CC(C)C)C(=O)N[C@H](C(=O)N[C@@H](CC(C)C)C(=O)N[C@H](C(=O)N[C@@H](CC(C)C)C(=O)N[C@H](C(=O)N[C@H](C(N)=O)C(C)C)C(C)C)[C@@H](C)CC)C(C)C)[C@@H](C)O (H-[dA]G[dI][dL][dK][dR][dW]KTLVLILVV-NH2) | Active | Active | Active | Active |  | Active |  | 
Active | CC[C@@H](C)[C@@H](NC(=O)CNC(=O)[C@@H](C)N)C(=O)N[C@H](CC(C)C)C(=O)N[C@H](CCCCN)C(=O)N[C@H](CCCNC(=N)N)C(=O)N[C@H](Cc1c[nH]c2ccccc12)C(=O)N[C@@H](C(=O)N[C@@H](C(=O)N[C@H](CC(C)C)C(=O)N[C@@H](C(=O)N[C@H](CC(C)C)C(=O)N[C@@H](C(=O)N[C@H](CC(C)C)C(=O)N[C@@H](C(=O)N[C@H](CCCCN)C(N)=O)[C@H](C)O)C(C)C)[C@H](C)CC)C(C)C)C(C)C (H-[dA]G[dI][dL][dK][dR][dW][dV][dV][dL][dI][dL][dV][dL][dT][dK]-NH2) |  |  |  |  | Active | Active | Active | inactive
 | CC[C@H](C)[C@H](NC(=O)[C@H](CC(C)C)NC(=O)[C@@H](NC(=O)[C@H](CC(C)C)NC(=O)[C@@H](NC(=O)[C@H](CCCCN)NC(=O)[C@@H](CCCCN)NC(=O)[C@@H](CO)NC(=O)[C@@H](CCCCN)NC(=O)[C@@H](CO)NC(=O)[C@@H](CCCCN)NC(=O)[C@H](N)CO)[C@@H](C)O)C(C)C)C(=O)N[C@@H](CC(C)C)C(=O)N[C@H](C(=O)N[C@H](C(N)=O)C(C)C)C(C)C (H-[dS][dK][dS][dK][dS][dK]KTLVLILVV-NH2) | Active | Active | Active | Active |  | Active |  | 
 | H-AGILKRWKTLVLILVV-NH2 | Active | Active | Active | Active |  |  |  | 
 | H-ETYLMFWIGVTSVLLLFIVYAYMYILWGRKKRRQRRR-NH2 |  | Active | Active | Active | Active |  |  | 
 | H-GRKKRRQRRRKTLVLILVV-NH2 | Active | Active | Active | Active | Active |  |  | 
 | H-GRKKRRQRRRKTLVLILVVLIICWGPLLAIMVYDVF-NH2 |  | Active | Active | Active | Active |  |  | 
 | H-RKRKTLVLILVV-NH2 | Active | Active | Active | Active |  |  |  | 
 | H-SKSKSKKTLVLILVV-NH2 | Active | Active | Active | Active |  |  |  | 
 | H-VYAYMYILWAGILKRW-NH2 | Active | Active | Active | Active |  |  |  | 
 | H-VYAYMYILWGRKKRRQRRR-NH2 | Active | Active | Active | Active | Active |  |  | 
 | H-VYAYMYILWRKR-NH2 | Active | Active | Active | Active |  |  |  | 
 | H-VYAYMYILWSKSKSK-NH2 | Active | Active | Active | Active |  |  |  | 
